# Measurements: ChEMBL document CHEMBL1124584, “Effect of triphenylacrylonitrile derivatives on estradiol-receptor binding and on human breast cancer cell growth” (J Med Chem, 1989)
# What was measured:
# [1] = target: T1, Anti-estrogen binding site (AEBS) (Homo sapiens) (UniProt Q15125+Q9UBM7); test: Relative binding affinity for antiestrogen binding site (AEBS) of calf uterus cytosol; format: tissue-based
# Method in brief: (§1)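 Calf uterus was homogenized in TED buffer (10 mM Tris-HCl, 1.5 mM EDTA, 1 mM DTT, pH 7.4) and spun at 12000 g for 1 h at 0–4 °C. […] Free ligand was removed with dextran-charcoal, and bound ligand was counted by scintillation. RBA was taken from the 50% displacement concentration.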
# [2] = target: T1, Anti-estrogen binding site (AEBS) (Homo sapiens); test: Relative binding affinity for antiestrogen binding site (AEBS) of calf uterus 2 hr incubation at 0C; format: tissue-based; method in brief: as §1
# [3] = system: BT-20; test: Inhibitory activity against proliferation of BT-20 cells in presence of TPE at 10e-5 M concentration.; format: functional; conditions: Homo sapiens
# Method in brief: (§2)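 ER-negative BT-20 cells were seeded at 40000/well in phenol-red-free MEM-based medium and exposed to compound (3–10 µM) for 5 or 6 days, with medium renewed every 2 days. DNA content was read in triplicate wells as % of vehicle control. Values are given as the IC30 and as % inhibition at 10^-5 M.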
# [4] = system: BT-20; test: Percent of inhibitory activity against proliferation of BT-20 cells in presence of TPE at 10e-5 M concentration.; format: functional; conditions: Homo sapiens; method in brief: as §2
# [5] = system: MCF7; test: Effective dose for [3H]- estradiol against proliferation of MCF-7 cells; format: functional, cell-based; conditions: Homo sapiens
# [6] = system: MCF7; test: In vitro inhibition of MCF-7 cell proliferation compared to 0.1 nM [3H]-estradiol.; format: functional, cell-based; conditions: Homo sapiens
# [7] = system: MCF7; test: Percent of inhibitory activity against proliferation of MCF-7 cells in presence of 10e-6 M concentration of […] (E2).; format: functional, Homo sapiens
# Method in brief: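 Cytotoxicity assay: MCF-7 cells were seeded at 20000/well in phenol-red-free medium with 5% DCC-treated FCS and exposed to compound (3–10 µM) plus 1 µM E2 for 6 days. Medium was renewed every 2 days. DNA content was read in triplicate wells as % of 1 µM E2 alone. Values are given as the IC30 and as % inhibition at 10^-5 M.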
# [8] = system: MCF7; test: Percent of inhibitory activity versus 0.1 nm […] against proliferation of MCF-7 cells.; format: functional, Homo sapiens
# Method in brief: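 Same MCF-7 pre-culture in steroid-depleted phenol-red-free medium, seeded at 10000 cells/well. Cells grew with 0.1 nM E2 plus various compound concentrations, medium renewed every 2 days, for 8 days. DNA was measured in triplicate wells, as % DNA relative to E2 alone. % antagonist = (E2−TPE)/(E2−control)×100, from the IC50 or the response at 10^-6 M.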
# [9] = system: MCF7; test: Percent of effective dose for […] against proliferation of MCF-7 cells.; format: functional, Homo sapiens
# Method in brief: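 MCF-7 cells were kept 6 days in phenol-red-free MEM-based medium with 5% dextran-charcoal-stripped FCS, then seeded at 10000 cells/well. After 1 day they got test compound (10 pM to 1 µM) without E2, or vehicle (0.2% ethanol); medium was renewed every 2 days. DNA was assayed after 8–10 days in triplicate wells. % agonist = (TPE−control)/(E2−control)×100, from the EC50 or the maximum response.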
# [10] = system: MCF7; test: Inhibitory activity against proliferation of MCF-7 cells in presence of 10e-6 M concentration of [3H]- estradiol (E2); format: functional; conditions: Homo sapiens
# [11] = target: T2, Estrogen receptor (Bos taurus) (UniProt Q9XSB5+P49884); conditions: Uterus; Cytosol
# [12] = target: T2, Estrogen receptor (Bos taurus); conditions: Uterus; Cytosol; remark: listed apart in the source
# [13] = target: T2, Estrogen receptor (Bos taurus); test: Selectivity for relative binding affinity against estrogen receptor in at 2 hrs and 5 hr in calf uterus cytosol; format: protein assay
# Method in brief: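 Calf uterine cytosol (TED buffer, pH 7.4; 180000 g, 1 h) was incubated with 1 nM [3H]E2 and competitor (0.3 nM–10 µM, 1% ethanol), either 2 h at 0 °C or 5 h at 25 °C. Bound ligand was separated with dextran-charcoal and counted by scintillation. RBA came from the concentration giving 50% displacement relative to E2. The value is the ratio of the 25 °C RBA to the 0 °C RBA.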
SMILES,relative binding affinity (RBA) ([1]; Bos taurus),RBA ([2]; Bos taurus),IC30 [3] [µM],inhibition at 10 µM [4] [%],EC50 [5] [nM],IC50 [6] [µM],Inhibition [7] [%],Inhibition [8] [%],Agonism [9] [%],IC30 [10] [µM],RBA1 [11],RBA2 [12],Selectivity [13],relative binding affinity (RBA) [1],RBA [2]
CC/C(=C(/c1ccc(O)cc1)c1ccc(OCCN(C)C)cc1)c1ccccc1,20,20,9.3,33,0.016,0.022,74,91,61,5.3,–,–,–,–,–
CCN(CC)CCOc1ccc(/C(=C(\C#N)c2ccccc2)c2ccc(O)cc2)cc1,6.9,6.9,3.5,94,0.03,0.025,89,100,12,3.9,3.6,3.4,–,–,–
CCN(CC)CCOc1ccc(/C(=C(/C#N)c2ccccc2)c2ccc(O)cc2)cc1,27,27,6.4,57,0.02,0.0046,77,100,16,4.8,126,108,0.85,–,–
CCN(CC)CCOc1ccc(C(=C(C#N)c2ccccc2)c2ccc(OCCN(CC)CC)cc2)cc1,3.6,3.6,3.3,87,0.28,> 1,94,27,62,3.1,0.42,0.4,–,–,–
CC/C(=C(\c1ccccc1)c1ccc(OCCN(C)C)cc1)c1ccccc1 [TAMOXIFEN],100,100,5.7,56,0.11,0.219,49,90,21,6.5,–,–,–,–,–
CCC(=C(c1ccc(O)cc1)c1ccc(OCCN(C)C)cc1)c1ccccc1,–,–,4.8,65,0.003,0.0025,81,100,10,4,–,–,–,40,40
